Test results published in ChEMBL document CHEMBL4828721, “Substituted dienes prepared from betulinic acid - Synthesis, cytotoxicity, mechanism of action, and pharmacological parameters” (Eur J Med Chem, 2021).
Calls of active or inactive are those of the source. The calls are words filed in the database; no cut-off is given here.

Key:
[1] = system: CCRF-CEM; assay: Cytotoxicity against human CCRF-CEM cells assessed as reduction in cell viability measured after 72 hrs by MTS assay; format: functional, cell-based
[2] = system: CEM-DNR; assay: Cytotoxicity against daunorubicin resistant human CEM-DNR cells assessed as reduction in cell viability measured after 72 hrs by MTS assay; format: functional, cell-based
[3] = Cytotoxicity against human HCT116 p53-null cells assessed as reduction in cell viability measured after 72 hrs by MTS assay; format: functional, cell-based
[4] = system: K562; assay: Cytotoxicity against human K562 cells assessed as reduction in cell viability measured after 72 hrs by MTS assay; format: functional, cell-based; settings: K562, 72 h
[5] = system: A549; assay: Cytotoxicity against human A549 cells assessed as reduction in cell viability measured after 72 hrs by MTS assay; format: functional, cell-based; settings: A549, 72 h
[6] = system: U2OS; assay: Cytotoxicity against human U2OS cells assessed as reduction in cell viability measured after 72 hrs by MTS assay; format: functional, cell-based
[7] = system: MRC5; assay: Cytotoxicity against human MRC5 cells assessed as reduction in cell viability measured after 72 hrs by MTS assay; format: cell-based; settings: MRC5, 72 h
[8] = system: CCRF-CEM; assay: Cell cycle arrest in human CCRF-CEM cells assessed as accumulation of cells at G0/G1 phase at IC50 measured after 24 hrs by propidium iodide staining based flow cytometry analysis (Rvb= 40.20%); format: functional
[9] = system: CCRF-CEM; assay: Cell cycle arrest in human CCRF-CEM cells assessed as accumulation of cells at G0/G1 phase at 5 times IC50 measured after 24 hrs by propidium iodide staining based flow cytometry analysis (Rvb= 40.20%); format: functional
[10] = system: CCRF-CEM; assay: Cell cycle arrest in human CCRF-CEM cells assessed as accumulation of cells at G2/M phase at IC50 measured after 24 hrs by propidium iodide staining based flow cytometry analysis (Rvb= 21.62%); format: functional
[11] = system: CCRF-CEM; assay: Induction of mitotic arrest in human CCRF-CEM cells assessed as phosphorylation of histone H3 at Ser10 at IC50 measured after 24 hrs by propidium iodide staining based flow cytometry analysis (Rvb= 1.72%); format: functional
[12] = system: CCRF-CEM; assay: Induction of apoptosis in human CCRF-CEM cells assessed as live cells at 5 times IC50 measured after 24 hrs by Annexin V-FITC/PI staining based flow cytometry analysis (Rvb= 96.7%); format: functional
[13] = system: CCRF-CEM; assay: Induction of apoptosis in human CCRF-CEM cells assessed as late apoptotic cells at IC50 measured after 24 hrs by Annexin V-FITC/PI staining based flow cytometry analysis (Rvb= 1.4%); format: functional
[14] = system: CCRF-CEM; assay: Induction of apoptosis in human CCRF-CEM cells assessed as dead cells at 5 times IC50 measured after 24 hrs by Annexin V-FITC/PI staining based flow cytometry analysis (Rvb= 0.3%); format: functional
Procedure, shortened: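 They were washed in ice-cold PBS and incubated with Annexin V-FITC plus PI for 20 min at room temperature in the dark. Cells were then pelleted and resuspended in binding buffer (10 mmol/L HEPES/NaOH pH 7.4, 140 mmol/L NaCl, 2.5 mmol/L CaCl2). Read on a FACSAria II, ≥10,000 cells per sample.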

[15] = system: CCRF-CEM; assay: Induction of apoptosis in human CCRF-CEM cells assessed as activation of caspase 8 at 5 times IC50 measured after 24 hrs by western blot analysis; format: functional, cell-based
Procedure, shortened: (§1)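 Protein (15 µg/lane) was resolved by 10% SDS-PAGE and transferred to nitrocellulose. Blocked in 5% milk/TBST, then probed overnight at 4 °C with primary antibodies (1:1000) and HRP secondaries. Detected by ECL, with β-actin as loading control.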

[16] = system: CCRF-CEM; assay: Induction of apoptosis in human CCRF-CEM cells assessed as downregulation of Bcl2 expression at 5 times IC50 measured after 24 hrs by western blot analysis; format: functional, cell-based; procedure, shortened: as §1
[17] = system: CCRF-CEM; assay: Induction of apoptosis in human CCRF-CEM cells assessed as upregulation of BAX expression at 5 times IC50 measured after 24 hrs by western blot analysis relative to control; format: functional; procedure, shortened: as §1
[18] = system: CCRF-CEM; assay: Induction of cell cycle arrest in human CCRF-CEM cells assessed as upregulation of p21 protein expression at 5 times IC50 measured after 24 hrs by western blot analysis; format: functional, cell-based; procedure, shortened: as §1
[19] = Stability in human plasma assessed as parent compound remaining at 2 uM incubated for 15 mins by RF-MS analysis; format: ADME, cell-free; settings: read-out: Stability
[20] = Stability in human plasma assessed as parent compound remaining at 2 uM incubated for 30 mins by RF-MS analysis; format: ADME, cell-free; settings: read-out: Stability
[21] = Stability in human plasma assessed as parent compound remaining at 2 uM incubated for 120 mins by RF-MS analysis; format: ADME, cell-free; settings: read-out: Stability
[22] = Microsomal stability in human liver microsomes assessed as parent compound remaining at 2 uM in the presence of NADPH measured after 15 mins by RF-MS analysis; format: ADME, Microsome; settings: read-out: Stability
Procedure, shortened: (§2)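 Human liver microsomes incubated with compound in the presence of NADPH cofactor to assess phase I oxidation. Intrinsic clearance was derived from the decline of the parent compound.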

[23] = Microsomal stability in human liver microsomes assessed as parent compound remaining at 2 uM in the presence of NADPH measured after 30 mins by RF-MS analysis; format: ADME, Microsome; settings: read-out: Stability; procedure, shortened: as §2
[24] = Efflux ratio of apparent permeability across basolateral to apical side to apparent permeability across apical to basolateral side in dog MDCK-MDR1 cells at pH 7.4 at 10 micromol/L measured after 1 hr by RF-MS analysis; format: ADME, cell-based, Canis lupus familiaris; settings: MDCK-MDR1, pH 7.4, dose 10 µmol/L
Procedure, shortened: (§3)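 Efflux ratio is Papp(B→A)/Papp(A→B) from bidirectional transport across Caco-2 (2 h) or MDCK-MDR1 (1 h) monolayers. Compound was dosed in HBSS pH 7.4 and quantified by RapidFire MS/MS. Run in duplicates. ER > 2 was taken as a potential P-gp substrate.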

[25] = Efflux ratio of apparent permeability across basolateral to apical side to apparent permeability across apical to basolateral side in human Caco2 cells at pH 7.4 at 10 micromol/L measured after 2 hrs by RF-MS analysis; format: ADME, cell-based; settings: Caco-2, pH 7.4, dose 10 µmol/L; procedure, shortened: as §3

Question: What does the source list for `C=C(/C=C/c1ccc([N+](=O)[O-])cc1)[C@@H]1CC[C@]2(C(=O)O)CC[C@]3(C)[C@H](CC[C@@H]4[C@@]5(C)CC[C@H](O)C(C)(C)[C@@H]5CC[C@]43C)[C@@H]12`?
Answer: IC50 [1]: 3.6 µM; IC50 [2]: 22.9 µM; IC50 [3]: 15.7 µM; IC50 [4]: 11.5 µM; IC50 [5]: 14.3 µM; IC50 [6]: 19.5 µM; IC50 [7]: 19.2 µM; Activity [8]: 48.4%; Activity [9]: 29.57%; Activity [10]: 23.16%; Activity [11]: 2.9%; Activity [12]: 70.9%; Activity [13]: 4.9%; Activity [14]: 1.9%; Activity [15]: inactive; Activity [16]: Active; Activity [17]: 20%; Activity [18]: Active; remaining at 0.25 h, 2 µM [19]: 102%; remaining at 0.5 h, 2 µM [20]: 79.1%; remaining at 2 h, 2 µM [21]: 71.5%; remaining at 0.25 h, 2 µM [22]: 93.2%; remaining at 0.5 h, 2 µM [23]: 78.5%; efflux ratio at 1 h, 10 µM [24]: 3.06; efflux ratio at 2 h, 10 µM [25]: 2.5

Question: For `C=C(/C=C/c1cccc(Cl)c1)[C@@H]1CC[C@]2(C(=O)O)CC[C@]3(C)[C@H](CC[C@@H]4[C@@]5(C)CC[C@H](O)C(C)(C)[C@@H]5CC[C@]43C)[C@@H]12`, which IC50 [1] is on record?
Answer: Its IC50 is 3.2 µM.

Question: And the IC50 [2]?
Answer: Its IC50 is 25.5 µM.

Question: And the IC50 [3]?
Answer: The IC50 was 15.2 µM.

Question: And the IC50 [4]?
Answer: Its IC50 is 27.7 µM.

Question: And the IC50 [5]?
Answer: The IC50 was 29.2 µM.

Question: What about the IC50 [6] of the same compound?
Answer: Its IC50 is 17.3 µM.

Question: And the IC50 [7]?
Answer: The IC50 was 32.6 µM.

Question: And the Activity [8]?
Answer: The Activity was 42.87%.

Question: What about the Activity [9] of the same compound?
Answer: Its Activity is 49.79%.

Question: And the Activity [10]?
Answer: Its Activity is 14.39%.

Question: And the Activity [11]?
Answer: Its Activity is 1.5%.

Question: And the Activity [12]?
Answer: Its Activity is 88.5%.

Question: And the Activity [13]?
Answer: The Activity was 4.6%.

Question: What about the Activity [15] of the same compound?
Answer: Its Activity is “inactive”.

Question: What about the Activity [18] of the same compound?
Answer: The Activity was “Active”.

Question: What about the remaining at 0.25 h, 2 µM [19] of the same compound?
Answer: Its remaining at 0.25 h, 2 µM is 92.3%.

Question: What about the remaining at 0.5 h, 2 µM [20] of the same compound?
Answer: Its remaining at 0.5 h, 2 µM is 87.9%.

Question: And the remaining at 2 h, 2 µM [21]?
Answer: The remaining at 2 h, 2 µM was 77.7%.

Question: What about the remaining at 0.25 h, 2 µM [22] of the same compound?
Answer: Its remaining at 0.25 h, 2 µM is 90.1%.

Question: And the remaining at 0.5 h, 2 µM [23]?
Answer: Its remaining at 0.5 h, 2 µM is 92.4%.

Question: And the efflux ratio at 1 h, 10 µM [24]?
Answer: Its efflux ratio at 1 h, 10 µM is 2.9.

Question: And the efflux ratio at 2 h, 10 µM [25]?
Answer: Its efflux ratio at 2 h, 10 µM is 2.64.
